Experimental data from ChEMBL document CHEMBL1955763, “Antimicrobial activity of sulfonamides containing 5-chloro-2-hydroxybenzaldehyde and 5-chloro-2-hydroxybenzoic acid scaffold” (Eur J Med Chem, 2012).
In brackets after ≈: the same amount, converted by molar mass.

Assays:
Mycobacterium avium [1] = test: Antimycobacterial activity against isoniazid-, rifampicin-, ofloxacin-, ethambutol-resistant Mycobacterium avium 330/88 after 14 days; type: functional; conditions: 330/88, 336 h
Procedure, shortened: (§1)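 Micromethod in Sula semisynthetic medium, with compounds added as DMSO solutions over a two-fold series from 1000 down to 1. Inoculum for M. avium 330/88 was a 10⁻⁵ dilution. Plates were incubated at 37 °C and MIC was read after 14 and 21 days.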

Mycobacterium kansasii [2] = test: Antimycobacterial activity against Mycobacterium kansasii 235/80 after 7 days; type: functional; conditions: 235/80, 168 h
Procedure, shortened: (§2)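 Micromethod MIC in Sula semisynthetic medium, with compounds added as DMSO solutions at […]. Incubation at 37 °C. Inocula: M. kansasii 235/80 at dilution 10⁻⁴, clinical isolate 6509/96 at 10⁻⁵.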

Staphylococcus aureus [3] = test: Antibacterial activity against Staphylococcus aureus CCM 4516/08 after 24 hrs by broth microdilution method; type: functional; conditions: CCM 4516/08, 24 h
Procedure, shortened: (§3)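 Microdilution broth method modified from M07-A07, in Mueller-Hinton broth at pH 7.4 (±0.2). Compounds were dissolved in DMSO. Inoculum was made in sterile water to 0.5 McFarland (1.5 × 10⁸ CFU/mL). MIC was taken as IC₉₀, meaning ≥90% growth reduction versus the drug-free control. Growth was read visually and by absorbance at 540 nm.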

[4] = system: Staphylococcus epidermidis; test: Antibacterial activity against methicillin-resistant Staphylococcus epidermidis H 6966/08 after 48 hrs by broth microdilution method; type: functional; conditions: H 6966/08, 48 h; procedure, shortened: as §3
[5] = system: Mycobacterium tuberculosis; test: Antituberculosis activity against Mycobacterium tuberculosis H37Rv after 18 hrs by alamar blue assay; type: functional, organism-based
[6] = Selectivity ratio of IC50 for human HepG2 cell sto MIC100 for Mycobacterium kansasii 235/80; type: functional
[7] = system: Mycobacterium tuberculosis; test: Antimycobacterial activity against Mycobacterium tuberculosis H37Rv 331/88 after 21 days; type: functional; conditions: H37Rv 331/88, 504 h; procedure, shortened: as §1
Mycobacterium kansasii [8] = test: Antimycobacterial activity against Mycobacterium kansasii 6509/96 after 7 days; type: functional; conditions: 6509/96, 168 h; procedure, shortened: as §2
[9] = Selectivity ratio of IC50 for human HepG2 cell sto MIC100 for Mycobacterium kansasii 6509/96; type: functional
Mycobacterium avium [10] = test: Antimycobacterial activity against isoniazid-, rifampicin-, ofloxacin-, ethambutol-resistant Mycobacterium avium 330/88 after 21 days; type: functional; conditions: 330/88, 504 h; procedure, shortened: as §1
Staphylococcus aureus [11] = test: Antibacterial activity against Staphylococcus aureus CCM 4516/08 after 48 hrs by broth microdilution method; type: functional; conditions: CCM 4516/08, 48 h
Procedure, shortened: (§4)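 Broth microdilution modified from standard M07-A07 in Mueller-Hinton broth at pH 7.4 (±0.2). Compounds were dissolved in DMSO. Inoculum in sterile water was adjusted to 0.5 McFarland (1.5 × 10⁸ CFU/mL). MIC was taken as IC₉₀, i.e. ≥90% growth reduction versus control, read visually and spectrophotometrically at 540 nm.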

[12] = Selectivity ratio of IC50 for human HepG2 cell sto MIC90 for Staphylococcus aureus CCM 4516/08; type: functional
Mycobacterium kansasii [13] = test: Antimycobacterial activity against Mycobacterium kansasii 6509/96 after 21 days; type: functional; conditions: 6509/96, 504 h; procedure, shortened: as §2
HepG2 = test: Cytotoxicity against human HepG2 cells after 24 hrs by MTS assay; type: cell-based; conditions: HepG2, 24 h
Procedure, shortened: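 Hep G2 human liver cells (passage 3–4), 10 000 per well, in MEM with 1% glutamine, 10% fetal serum and 1% non-essential amino acids. Compounds were added from DMSO at eight increasing concentrations in quadruplicate. Exposure was 24 h at 37 °C in 5% CO₂, then MTS reagent for 1.5 h. Formazan was read at 490 nm and IC₅₀ derived as 50% of control viability.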

Mycobacterium kansasii [14] = test: Antimycobacterial activity against Mycobacterium kansasii 235/80 after 14 days; type: functional; conditions: 235/80, 336 h; procedure, shortened: as §2
[15] = system: Mycobacterium tuberculosis; test: Antimycobacterial activity against Mycobacterium tuberculosis H37Rv 331/88 after 14 days; type: functional; conditions: H37Rv 331/88, 336 h
Staphylococcus aureus [16] = test: Antibacterial activity against methicillin-resistant Staphylococcus aureus H 5996/08 after 24 hrs by broth microdilution method; type: functional; conditions: H 5996/08, 24 h; procedure, shortened: as §3
Mycobacterium kansasii [17] = test: Antimycobacterial activity against Mycobacterium kansasii 235/80 after 21 days; type: functional; conditions: 235/80, 504 h; procedure, shortened: as §2
[18] = system: Staphylococcus epidermidis; test: Antibacterial activity against methicillin-resistant Staphylococcus epidermidis H 6966/08 after 24 hrs by broth microdilution method; type: functional; conditions: H 6966/08, 24 h; procedure, shortened: as §3
Staphylococcus aureus [19] = test: Antibacterial activity against methicillin-resistant Staphylococcus aureus H 5996/08 after 48 hrs by broth microdilution method; type: functional; conditions: H 5996/08, 48 h; procedure, shortened: as §3
Mycobacterium kansasii [20] = test: Antimycobacterial activity against Mycobacterium kansasii 6509/96 after 14 days; type: functional; conditions: 6509/96, 336 h; procedure, shortened: as §2
Enterococcus sp. = test: Antibacterial activity against Enterococcus sp. J 14365/08 after 24 hrs by broth microdilution method; type: functional; conditions: J 14365/08, 24 h; procedure, shortened: as §4
[21] = system: Trichophyton mentagrophytes; test: Antifungal activity against Trichophyton mentagrophytes 445 after 24 hrs by broth microdilution method; type: functional; conditions: Trichophyton mentagrophytes, 445, 24 h
Trichosporon asahii = test: Antifungal activity against Trichosporon asahii 1188 after 24 hrs by broth microdilution method; type: functional; conditions: Trichosporon asahii, 1188, 24 h
Procedure, shortened: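 Microdilution broth per CLSI M27-A3 (yeasts) or M38-A2 (moulds) in RPMI 1640 with glutamine, buffered to pH 7.0 with 0.165 mol MOPS. Compounds were in DMSO. Final inoculum was 5 × 10³ ± 0.2 CFU/mL. Other conditions matched the antibacterial assay, with MIC as IC₉₀ read visually and at 540 nm. Determined twice, in duplicate.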

SMILES	MIC (Mycobacterium avium [1])	MIC (Mycobacterium kansasii [2])	MIC (Staphylococcus aureus [3])	MIC [4]	Ratio [6]	MIC [7]	MIC (Mycobacterium kansasii [8])	Ratio [9]	MIC (Mycobacterium avium [10])	MIC (Staphylococcus aureus [11])	Ratio [12]	MIC (Mycobacterium kansasii [13])	IC50 (HepG2)	MIC (Mycobacterium kansasii [14])	MIC [15]	MIC (Staphylococcus aureus [16])	MIC (Mycobacterium kansasii [17])	MIC [18]	MIC (Staphylococcus aureus [19])	MIC (Mycobacterium kansasii [20])	also measured
Nc1ccc(S(=O)(=O)Nc2nccs2)cc1 [SULFATHIAZOLE]	62.5 µM (≈ 16 µg/mL)	2 µM (≈ 0.511 µg/mL)	31.2 µM (≈ 7.98 µg/mL)	> 500 µM	1040.3	62.5 µM (≈ 16 µg/mL)	1 µM (≈ 0.255 µg/mL)	1040.3	62.5 µM (≈ 16 µg/mL)	62.5 µM (≈ 16 µg/mL)	33.2	2 µM (≈ 0.511 µg/mL)	4160 µM	4 µM (≈ 1.02 µg/mL)	32 µM (≈ 8.17 µg/mL)	62.5 µM (≈ 16 µg/mL)	4 µM (≈ 1.02 µg/mL)	> 500 µM	125 µM (≈ 31.9 µg/mL)	2 µM (≈ 0.511 µg/mL)	IC50 [5]: ≥ 5 µM
Cc1cc(C)nc(NS(=O)(=O)c2ccc(NC(=O)c3cc(Cl)ccc3O)cc2)n1	32 µM (≈ 13.9 µg/mL)	16 µM (≈ 6.93 µg/mL)	15.6 µM (≈ 6.76 µg/mL)	250 µM (≈ 108 µg/mL)	5.4	125 µM (≈ 54.1 µg/mL)	16 µM (≈ 6.93 µg/mL)	5.4	62.5 µM (≈ 27.1 µg/mL)	15.6 µM (≈ 6.76 µg/mL)	10.8	62.5 µM (≈ 27.1 µg/mL)	337 µM	32 µM (≈ 13.9 µg/mL)	125 µM (≈ 54.1 µg/mL)	15.6 µM (≈ 6.76 µg/mL)	62.5 µM (≈ 27.1 µg/mL)	31.2 µM (≈ 13.5 µg/mL)	31.2 µM (≈ 13.5 µg/mL)	62.5 µM (≈ 27.1 µg/mL)	MIC (Enterococcus sp.): 125 µM (≈ 54.1 µg/mL); MIC [21]: 125 µM (≈ 54.1 µg/mL); MIC (Trichosporon asahii): 125 µM (≈ 54.1 µg/mL)
